Screens (PubChem BioAssay)
Many of the other results were omitted from the sample, so hits are more common in it than they were.
UPR CHOP act – apoptotic UPR (CHOP) activation; CHO-CHOP luciferase reporter, luminescence; percent of tunicamycin response over DMSO baseline; activation, % at 10 µM; 330,000 tested, 0.34% active; AID 449763;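 active = at 10 µM dose, activation of 40% or more, normalized to positive control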;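 note: 100% = tunicamycin at 10 µg/mL and 0% = DMSO alone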
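System: CHO CHOP reporter cells. Amount: 500 cells per well. Buffer or medium: F12 medium, 10% FBS. Compound dosing: one dose, 10 µM in 0.5% DMSO. Incubation: 6 h compound exposure at 37 °C after overnight seeding. Technique: Steady-Glo luciferase luminescence. Benchmarks: tunicamycin and DMSO controls.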
Jurkat NFkB inh – lowers PMA/ionomycin-induced NF-kB signal in Jurkat cells | PMA/ionomycin-induced NF-kB luciferase reporter, luminescence | inhibition, % at 4 µM | 330,000 tested, 0.53% active | AID 435003; in the data active = inhibition above about 50%
UPR XBP1 act – adaptive UPR (XBP1) activation; CHO-XBP1 luciferase reporter, IRE1-XBP1 UPR activation, luminescence; percent of tunicamycin response, DMSO as zero; activation, % at 20 µM; 330,000 tested, 0.33% active; AID 463104;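 active = versus positive control, 20 µM dose yields 30% or more activation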;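 note: 100% = tunicamycin at 10 µg/mL and 0% = DMSO only wells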
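Test system: CHO-XBP1 luciferase reporter cells | Buffer or medium: Serum-containing F12 medium, 10% FBS | Schedule: 6 h compound exposure at 37 °C, 5% CO2 | Detection: Steady-Glo luciferase glow luminescence, 10 min after reagent addition | Read-out basis: Activation, % of tunicamycin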
CHOP inhibitor – inhibitors of CHOP induction in ER stress response | AID 2732 | 220,000 tested, 3.8% active | CHO-K1 CHOP-promoter luciferase, tunicamycin-induced, 15-18 h | inhibition, % at 10 µM;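 active = compounds that reduced the stress-induced luciferase reporter signal by more than about 70% of percent inhibition, limit read from the data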;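 note: 0% = tunicamycin plus vehicle and 100% = wells without tunicamycin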
697 NFkB inh – lowers PMA/ionomycin-induced NF-kB signal in 697 B cells. inhibition, % at 4 µM. 697 B-cell NF-kB luciferase reporter, 16 h. 330,000 tested, 0.33% active; in the data active = inhibition above about 35%
697 NFkB conf – lowers PMA/ionomycin-induced NF-kB signal in 697 B cells | shares compounds with 697 NFkB inh | 697 B-cell NF-kB luciferase, 16 h | inhibition, % at 4 µM | 2,000 tested, 35% active | AID 449746; in the data active = inhibition mostly above about 28%, no sharp cut-off; inactive = mostly below about 22%
Starred values were filed as active, the others as inactive; i = inactive; . = no result shown.

SMILES	UPR CHOP act	Jurkat NFkB inh	UPR XBP1 act	CHOP inhibitor	697 NFkB inh	697 NFkB conf
N#Cc1ccc(S(=O)(=O)NC2CCCCNC2=O)cc1 (centres undefined)	-1.4	20.3	-0.8	.	11.2	.
CCCn1c(N)c(C(=O)CSc2nc3ccccc3s2)c(=O)[nH]c1=O	2.2	-111.5	6.1	10.1	-432.9	i
O=C(NNC(=O)C12CC3CC(CC(C3)C1)C2)c1cccc(O)c1	1.9	7.3	-0.2	.	43.9*	45.4*
O=C(OCC(=O)N1CCN(C(=O)COC(=O)c2ccc(O)cc2O)CC1)c1ccc(O)cc1O	0.6	-0.6	0.2	.	38.9*	11.8
Cc1ccc(CSc2nnc(SCC(=O)N/N=C/C=C/c3ccccc3[N+](=O)[O-])s2)cc1	4.2	-6.9	-1.4	38.2	65.8*	55.4*
NS(=O)(=O)c1ccc(CNC(=O)c2cc(=O)c3cc(Cl)ccc3o2)cc1	2.7	3.0	-2.1	.	1.3	.
CCOC(=O)C(C)c1n[nH]c(=O)c2ccccc12 (centres undefined)	-0.4	-1.1	-0.5	11.5	38.0*	12.0
Cc1cc(N(C)C)ccc1N=Nc1ccc(N)cc1	2.6	-9.8	3.9	.	69.0*	79.0*
O=c1c(C=NCC2CCCO2)c(-c2ccccc2)[nH]n1-c1ccc([N+](=O)[O-])cc1 (centres undefined)	3.2	-9.2	2.5	-13.0	4.6	.
CC(C)N(c1ccccc1)c1ccc(NC(=O)CCl)cc1	-0.3	24.1	-1.8	-102.8	35.5*	11.0
Nc1ccc(Cc2nc3cc4ccccc4cc3[nH]2)cc1	1.6	-83.3	6.7	-8.4	i	-343.6
Cc1ccc(NC(=O)c2ccc(CNc3c(N4CCC(C)CC4)c(=O)c3=O)cc2)cc1	-0.4	16.4	0.2	5.7	50.0*	15.5
O=C(CCN1CCOCC1)Nc1c(-c2ccccc2)c2cc(Br)ccc2[nH]c1=O	-2.6	-5.4	-0.7	-5.7	5.4	.
O=Cc1cn(-c2ccccc2)nc1-c1cc2cc(O)ccc2oc1=O	-0.6	0.9	-3.0	40.0	6.1	.
Cc1ccc(/C=N/NC(=O)c2ccc3c(c2)OCCO3)s1	2.4	15.9	-1.6	-11.1	-148.4	.
CCN(CC)c1ccc2cc(NC(=O)CCC(=O)O)c(=O)oc2c1	-9.2	20.6	-8.7	88.1*	80.2*	72.3*
O/N=C(/c1ccccc1)c1cc2cc(Br)cc(Br)c2o1	2.0	-9.3	0.1	.	-6.2	.
COc1ccc(N2CCN(CCCn3c(=S)[nH]c4ccccc4c3=O)CC2)cc1	0.5	-33.9	-6.9	.	-309.1	-17.5
CCc1noc(C)c1C(=O)OCC(=O)c1ccc(NC(C)=O)cc1F	0.6	9.4	-2.8	.	2.6	.
COc1ccc(-c2nc(NC(=O)c3n[nH]c(=O)c4ccccc34)sc2C)cc1	3.1	-41.6	-0.6	99.8*	i	-52.5
CN(C)c1ccc(N=Nc2ccccc2Br)cc1	-0.2	-132.0	-11.4	.	-278.8	-378.6
O=C1CCCc2c1[nH]c1ccc(CN3CCCCC3)cc21	-2.4	-15.4	-0.3	-9.4	37.8*	28.8*
Cc1cc(C)cc(NC(=O)Cn2c(SCc3cc(C)ccc3C)nc3ccncc32)c1	.	.	.	-9.4	.	.
Cc1cc(C)c(-c2csc(NC(=O)c3n[nH]c(=O)c4ccccc34)n2)c(C)c1	2.8	-13.7	-0.7	30.0	-333.0	-227.4
CCc1cccc(NC(=O)c2ccc(CNc3c(N4CCCC4)c(=O)c3=O)cc2)c1	0.8	20.0	1.1	-7.7	42.0*	33.0*
SMILES	UPR CHOP act	Jurkat NFkB inh	UPR XBP1 act	CHOP inhibitor	697 NFkB inh	697 NFkB conf
NC(=O)c1c(NC(NC(=O)c2ccco2)(C(F)(F)F)C(F)(F)F)sc2c1CCCC2	0.2	11.3	-0.7	61.0	38.9*	6.7
Fc1ccc(CSc2nnc(Cc3sc(-c4ccccc4)nc3-c3ccccc3)o2)cc1	-1.9	0.8	-3.1	39.9	-2.6	.
C(=N\Nc1nc(-c2cccnc2)nc2ccccc12)/c1ccccc1	4.6	-16.1	1.2	-5.8	-25.4	.
Cc1nn2c(NCCCN(C)C)c3c(nc2c1-c1ccccc1)CCCC3	0.7	31.0	-2.5	-1.9	-11.3	.
CSCCC(NC(=O)c1cccc(C)c1)C(=O)OCN1C(=O)c2ccccc2C1=O (centres undefined)	0.1	-5.1	-2.3	.	3.7	.
C/C1=C\CCC2C(/C=C(\C)CC1)OC(=O)C2CN1CCCCC1 (centres undefined)	3.8	27.2	0.2	.	-6.3	.
Cn1cccc1C(=O)OCc1csc(-c2ccccc2)n1	0.3	-121.0	-1.6	16.0	-291.9	-341.0
